Test results: PubChem BioAssay
Records with an inconclusive call do not appear.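 Rule for the calls, unless noted: active = viability at or below 27.92% in each of two runs, the all-compound median minus 4 SD; inconclusive = no clear call, values can overlap the other calls; inactive = the rest.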

How the values were obtained:
[1] = S. cerevisiae growth inhibition in permissive medium (OD615), pilot counter-assay for S. cerevisiae lifespan shortening project, permissive growth control (AID 705;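 active = growth inhibition above 25% in both replicates, a cutoff set 3 SD above the mean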); settings: OD615, 24 h, at 10 µM, hits give high values
Summary of the method: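 System: S. cerevisiae with engineered DeaD lifespan system. Medium: SC raffinose/galactose permissive medium. Doses: single compound dose of 10 µM, 0.25% DMSO final. Schedule: 24 h exposure, 30 °C. Measured by: OD615 turbidity read. Read-out: growth inhibition.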

[2] = S. cerevisiae growth inhibition in restrictive medium, OD615, pilot screen, restrictive growth control, yeast lifespan reduction project (AID 706;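 active = growth inhibition above a set limit, 3 SD over mean compound inhibition, in both replicates, cut at about 43% in these data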;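 note: modified DeaD lifespan yeast strain shifted to restrictive glucose medium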); settings: OD615, 48 h, at 10 µM, hits give high values
Summary of the method: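 Assay system – genetically modified Saccharomyces cerevisiae, DeaD replicative lifespan assay strain · Medium – CSMM-D glucose medium · Doses – 10 µM compound, 0.25% DMSO · Times – 4 h pre-incubation, 48 h exposure at 30 °C · Signal – optical density at 615 nm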

[3] = doxorubicin toxicity protection in MRP-1 cells – H69AR cells, CellTiter-Glo, duplicate, MRP-1 activator project, pilot screen (AID 807;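 active = viability increase at or above a cutoff of the median across tested compounds plus 3 SD, cut at about 8.5% in these data, passing the limit was not always enough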;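 note: compound pretreatment 18-22 h then 72 h combined with doxorubicin; 0% = doxorubicin alone and 100% = vehicle without doxorubicin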); settings: H69AR viability with doxorubicin, CellTiter-Glo luminescence; at 10 µM; hits give high values
[4] = viability of HCT116 without oncogenic beta-catenin – human colon tumor cells, pilot screen (AID 823;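 active = cell viability at or below a set limit in both duplicate runs, the limit being the all-compound median minus 4 SD, cut at about 23% in these data, passing the limit was not always enough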;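 note: 0% = wells killed by 20 µM Hyamine and 100% = untreated DMSO cell wells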); settings: HCT116 beta-catenin knockout viability, CellTiter-Glo, 60 h; at 10 µM; hits give low values
[5] = viability of PTEN-null HCT116 cells – cell-based, HCT116 clonal line, CellTiter-Glo, pilot screen (AID 824); settings: HCT116 PTEN-deleted viability, 60 h, at 10 µM, hits give low values;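 note: 0% = 20 µM Hyamine control and 100% = vehicle cell control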
[6] = RAM pathway blockade in budding yeast – dse1pr::URA3 reporter, 5-FOA selection, pilot screen (AID 869;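 active = inhibition over a set limit, the all-compound mean plus 3 SD, in both replicate runs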;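 note: 0% = DMSO wells with no growth and 100% = 10 µM 1-NA-PP1 with full growth; RAM network block rescues cells from 5-FOA so hits raise OD615 growth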); settings: S. cerevisiae dse1pr::URA3 5-FOA growth, OD615, 2 d; at 10 µM; hits give high values; strain carries analog-sensitive mutant Cbk1 kinase
[7] = RAM signaling pathway blockade in yeast – S. cerevisiae, Pdr1DBD-CYC8 efflux-inhibited sensitized strain, primary screen (AID 1298;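 active = RAM network inhibition above 8.4% in each of two replicates, 3 SD over the compound average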;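 note: 0% = DMSO untreated cells without growth and 100% = 10 µM 1-NA-PP1 full growth; higher means more yeast growth rescued from 5-FOA killing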); settings: S. cerevisiae cbk1-as DSE1-URA3 strain, 5-FOA growth OD615, 2 d; at 50 µM; hits give high values

COc1ccc(CCNC(=O)CCS(=O)(=O)c2cccc3nsnc23)cc1OC
inactive: growth inhibition [1] -10.1% | growth inhibition [2] -13.1% | viability increase [3] -2.17% | viability [4] 96.4% | viability [5] 97.5% | inhibition [6] 0.45% | RAM network inhibition [7] 3.1%

CSc1ccc(CN2CCC(O)CC2)cc1
inactive: growth inhibition [1] -12.7% | growth inhibition [2] -15.8% | viability increase [3] -0.93% | viability [4] 102% | viability [5] 100% | inhibition [6] 1.4% | RAM network inhibition [7] 5.11%

Cc1ccc(CNC(=O)c2cc3c(=O)n(C)c4ccccc4c3n2C)o1
inactive: growth inhibition [1] 1.32% | growth inhibition [2] 0.445% | viability increase [3] -4.08% | viability [4] 106% | viability [5] 104% | inhibition [6] 2.61% | RAM network inhibition [7] 4.84%

Cc1ccc(-n2ncc3c(=O)n(CC(=O)NCc4ccco4)cnc32)cc1C
inactive: growth inhibition [1] -5.52% | growth inhibition [2] -6.3% | viability increase [3] -5.18% | viability [4] 74.4% | viability [5] 56.4% | inhibition [6] 2.71% | RAM network inhibition [7] 1.9%

COc1ccc(NC(=O)c2c(-c3ccccc3)noc2C)c(OC)c1
inactive: growth inhibition [1] -16% | growth inhibition [2] -30.3% | viability increase [3] -1.79% | viability [4] 97.4% | viability [5] 92.6% | inhibition [6] 0.895% | RAM network inhibition [7] 3.75%

COCCNC(=O)Cn1ncc2ccsc2c1=O
inactive: growth inhibition [1] -1.34% | growth inhibition [2] 5.16% | viability increase [3] 0.35% | viability [4] 107% | viability [5] 100% | inhibition [6] 2.33% | RAM network inhibition [7] 4.98%

CN(C)c1nc(N)nc(-c2cccnc2)n1
inactive: growth inhibition [1] -0.465% | growth inhibition [2] 3.66% | viability increase [3] 0.55% | viability [4] 102% | viability [5] 103% | inhibition [6] 1.14% | RAM network inhibition [7] 5.69%

COc1ccc(Cc2nnc(SCC(=O)NC(C)c3ccccc3)o2)cc1 (stereo not given)
inactive: growth inhibition [1] 2.93% | growth inhibition [2] -8.12% | viability increase [3] -1.25% | viability [4] 91.2% | viability [5] 86.8% | inhibition [6] 0.57% | RAM network inhibition [7] 4.19%

COc1ccc(N2Cc3cccc(C(=O)O)c3C2=O)cc1
inactive: growth inhibition [1] -17.1% | growth inhibition [2] -1.34% | viability increase [3] -0.59% | viability [4] 104% | viability [5] 101% | inhibition [6] 1.5% | RAM network inhibition [7] 0.58%

O=C(CSc1cn(Cc2ccccc2)c2ccccc12)Nc1nccs1
inactive: growth inhibition [1] -7.55% | growth inhibition [2] 3.57% | viability increase [3] 1.89% | viability [4] 88.8% | viability [5] 85.4% | inhibition [6] 1.73% | RAM network inhibition [7] 0.83%

COc1ccc(CNC(=O)Cn2cc3c(n2)CCCCC3)cc1
inactive: growth inhibition [1] 2.42% | growth inhibition [2] -0.895% | viability increase [3] -2.29% | viability [4] 102% | viability [5] 91.9% | inhibition [6] 0.54% | RAM network inhibition [7] -1.07%

CC(C)n1c(SCc2ccccc2F)nc2c1c(=O)n(C)c(=O)n2C
inactive: growth inhibition [1] -11.3% | growth inhibition [2] -1.82% | viability increase [3] -1.77% | viability [4] 82.7% | viability [5] 76.5% | inhibition [6] 1.15% | RAM network inhibition [7] 5.87%

COC(=O)Cn1cnc2c(nnn2-c2cccc(Cl)c2)c1=O
inactive: growth inhibition [1] -0.625% | growth inhibition [2] 0.135% | viability increase [3] 1.53% | viability [4] 108% | viability [5] 99.4% | inhibition [6] 1.28% | RAM network inhibition [7] -1.59%

O=C(Nc1ccccn1)c1cccc(S(=O)(=O)N2CCOCC2)c1
inactive: growth inhibition [1] 6.61% | growth inhibition [2] -0.23% | viability increase [3] -1.53% | viability [4] 102% | viability [5] 98.3% | inhibition [6] 1.09% | RAM network inhibition [7] 2.13%

O=C1NCC2=C1C(c1ccc(Br)cc1)Nc1ccccc1N2 (stereo not given)
inactive: growth inhibition [1] -14.3% | growth inhibition [2] -0.565% | viability increase [3] 0.99% | viability [4] 106% | viability [5] 96.1% | inhibition [6] -0.645% | RAM network inhibition [7] -2.69%

CCOc1cccc(NC(=O)Cc2cccs2)c1
inactive: growth inhibition [1] -8.74% | growth inhibition [2] -0.895% | viability increase [3] -1.86% | viability [4] 94.1% | viability [5] 84.6% | inhibition [6] 1.06% | RAM network inhibition [7] 4.72%

Cc1ccc(OCC(=O)NCc2ccccn2)c(Br)c1
inactive: growth inhibition [1] 2.21% | growth inhibition [2] -9.19% | viability increase [3] -1.45% | viability [4] 97.8% | viability [5] 95% | inhibition [6] 0.22% | RAM network inhibition [7] 0.01%

CCSc1nnc(NC(=O)c2cc3c(s2)CCCC3)s1
inactive: growth inhibition [1] -3.65% | growth inhibition [2] -0.425% | viability increase [3] -1.67% | viability [4] 54.3% | viability [5] 60.2% | inhibition [6] 2% | RAM network inhibition [7] -1.29%

CC(O)c1cccc(NC(=O)CCC(=O)O)c1 (stereo not given)
inactive: growth inhibition [1] 0.85% | growth inhibition [2] -3.43% | viability increase [3] -2.35% | viability [4] 98.9% | viability [5] 95.4% | inhibition [6] 1.97% | RAM network inhibition [7] -1.13%

O=C(CCCOc1ccc(Cl)cc1)N1CCCCC1
inactive: growth inhibition [1] -13.2% | growth inhibition [2] -11.9% | viability increase [3] 3.35% | viability [4] 96.1% | viability [5] 96.8% | inhibition [6] 0.44% | RAM network inhibition [7] -0.78%

CCCCN1C(=O)c2ccc(C(=O)Nc3c(N)n(CCCC)c(=O)n(C)c3=O)cc2C1=O
inactive: growth inhibition [1] -9.82% | growth inhibition [2] -6.89% | viability increase [3] -0.93% | viability [4] 103% | viability [5] 88.2% | inhibition [6] 0.865% | RAM network inhibition [7] 7.06%

O=C1CCCC(O)=C1C1C2=C(CCCC2=O)Oc2ccccc21 (stereo not given)
inactive: growth inhibition [1] -12.6% | growth inhibition [2] -10.5% | viability increase [3] -5.35% | viability [4] 91.6% | viability [5] 90.1% | inhibition [6] 2.33% | RAM network inhibition [7] 3.55%

C=CCOc1ccc(C2c3c(oc4ccccc4c3=O)C(=O)N2c2ccccn2)cc1OCC (stereo not given)
inactive: growth inhibition [1] -13.9% | growth inhibition [2] -10.5% | viability increase [3] -5.39% | viability [4] 77.9% | viability [5] 74.6% | inhibition [6] 2.57% | RAM network inhibition [7] 6.03%

CCOC(=O)c1c(C)c(C(=O)O)n(C)c1C
inactive: growth inhibition [1] -12.4% | growth inhibition [2] -19.7% | viability increase [3] 0.64% | viability [4] 99.5% | viability [5] 94.6% | inhibition [6] 2.54% | RAM network inhibition [7] 2.91%

CCOc1ccc(C2N(c3ccc(F)cc3)C(=O)C3CCCN32)cc1 (stereo not given)
inactive: growth inhibition [1] -6.9% | growth inhibition [2] -2.44% | viability increase [3] -0.91% | viability [4] 94.3% | viability [5] 91.2% | inhibition [6] 2.38% | RAM network inhibition [7] 4.43%
